Assay outcomes: PubChem, several laboratories
Mdm2-MdmX inh = inhibitors of human Mdm2/MdmX interaction; O15151+Q00987; SaOS-2 split-luciferase Mdm2/MdmX complementation, luminescence; inhibition, % at 8 µM; hit rate 3% among 330,000;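 active = inhibition of at least 50% at 8 µM in the primary screen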
Target sequence (O15151 whole entry, looked up): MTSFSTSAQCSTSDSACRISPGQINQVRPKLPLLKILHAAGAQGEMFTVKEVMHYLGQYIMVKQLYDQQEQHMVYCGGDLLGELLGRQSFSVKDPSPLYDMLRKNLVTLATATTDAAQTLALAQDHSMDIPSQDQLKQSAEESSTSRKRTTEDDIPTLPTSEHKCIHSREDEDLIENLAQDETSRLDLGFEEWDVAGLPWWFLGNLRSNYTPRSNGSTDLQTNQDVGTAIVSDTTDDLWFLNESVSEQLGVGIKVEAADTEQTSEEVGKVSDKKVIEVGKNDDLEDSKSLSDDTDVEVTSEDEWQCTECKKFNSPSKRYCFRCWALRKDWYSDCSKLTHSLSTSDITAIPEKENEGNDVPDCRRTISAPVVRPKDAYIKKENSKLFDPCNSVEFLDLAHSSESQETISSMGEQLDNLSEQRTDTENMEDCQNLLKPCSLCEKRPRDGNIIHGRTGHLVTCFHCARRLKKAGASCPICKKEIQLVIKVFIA
Target sequence (Q00987 whole entry, looked up): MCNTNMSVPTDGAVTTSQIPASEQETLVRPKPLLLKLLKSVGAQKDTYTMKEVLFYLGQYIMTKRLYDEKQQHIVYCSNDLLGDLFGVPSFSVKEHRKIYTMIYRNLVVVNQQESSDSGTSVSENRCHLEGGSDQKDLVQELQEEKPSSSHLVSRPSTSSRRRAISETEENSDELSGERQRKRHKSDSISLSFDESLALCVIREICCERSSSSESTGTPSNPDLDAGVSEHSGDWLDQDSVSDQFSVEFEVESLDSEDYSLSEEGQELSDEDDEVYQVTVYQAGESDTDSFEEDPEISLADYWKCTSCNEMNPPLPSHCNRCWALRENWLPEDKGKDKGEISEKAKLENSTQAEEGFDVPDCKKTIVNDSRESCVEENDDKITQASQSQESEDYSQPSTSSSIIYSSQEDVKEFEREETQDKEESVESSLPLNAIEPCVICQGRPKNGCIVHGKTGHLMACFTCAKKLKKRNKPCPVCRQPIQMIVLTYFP
Beta apoptosis = blocks beta cell apoptosis. INS-1E cytokine-induced death, ATP luminescence, 48 h; percent of positive-control rescue, neutral wells zero. protection from apoptosis, % (no concentration beside the values). hit rate 0.8% among 300,000. AID 435005;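 active = Every replicate reaches about 75%, or at least half do and their mean reaches it too, limit read from the data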;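 also: 0% = cytokine-treated negative control wells and 100% = positive control rescue; higher means more ATP so stronger rescue from cytokine killing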
CSC inhib = blocks cancer stem cells | cancer stem cell-like cells viability, luminescence | inhibition, % at 7.5 µM | hit rate 1.1% among 300,000 | AID 2717; in the data active = inhibition above about 75%; tested in HMLE shEcad cells
SKKanGAS inh = SKKanGAS growth inhibition. S. pyogenes SKKanGAS, kanamycin growth, BacTiter-Glo, 6 h. inhibition, % at 7.5 µM. hit rate 1.3% among 300,000;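 active = mean replicate score, as percent of positive control median, at least 50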;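 also: strain carries kanamycin resistance gene driven by streptokinase promoter and grows in 40 µg/ml kanamycin; loss of luminescence reflects streptokinase promoter inhibition or plain growth inhibition; 0% = median of DMSO wells and 100% = positive control at its reference dose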
L major viab = Leishmania major promastigote growth inhibition | hit rate 9% among 200,000 | inhibition, % at 10 µM | AID 1063 | Leishmania major promastigotes, resazurin fluorescence viability; in the data active = inhibition above about 50%;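 also: promastigotes grown with compound for 44 hours at 28 °C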
T cruzi repl = T. cruzi replication inhibition | T. cruzi beta-gal in NIH3T3, luminescence, 90 h | inhibition, % (concentration not given with the values) | hit rate 1.4% among 300,000 | AID 1885;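 active = mean inhibition across valid replicates above about 55%, limit read from the data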;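 also: signal also drops with host cell toxicity which is not excluded here; 0% = plate median of DMSO wells and 100% = zero luminescence signal; higher percent means less beta-gal luminescence so fewer parasites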
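Material: NIH/3T3 host cells with β-galactosidase reporter T. cruzi; Input: 5,000 host fibroblasts per well; Medium: DMEM, 2% fetal bovine serum; Compound: 50 nL DMSO compound solution per well; Schedule: 3 h host attachment, then at least 90 h co-culture; Detection: luminescent β-galactosidase signal after 60 min lysis.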
The depositor's hits bear a star; · = no result shown. An excerpt weighted towards active compounds, which were near 9.4% of everything screened.

SMILES | Mdm2-MdmX inh | Beta apoptosis | CSC inhib | SKKanGAS inh | L major viab | T cruzi repl
Cc1ccc2[nH]c(=O)c(CN(Cc3ccccc3)Cc3nnnn3C3CCCC3)cc2c1 | -13.2 | 3.9 | -2.8 | -1.7 | 53.4* | 48.3
CCOC(=O)Cc1c(C)nc2c(-c3ccc(Cl)cc3)c(C)[nH]n2c1=O | 36.6 | 8.0 | 32.0 | 7.3 | 95.5* | 4.4
CCOC(=O)N1CCN(CC(=O)Nc2sc(CC)cc2C(=O)c2ccc(OC)cc2)CC1 | 18.1 | 13.4 | 17.2 | 5.1 | · | 44.6
COc1ccc(CNC(=O)C2CCN(C(=O)c3cccc(Cl)c3)CC2)cc1 | 0.4 | 0.2 | -1.5 | 13.2 | · | -1.2
Cc1nc(N)nc(N)c1/C=C/C(C)(C)c1ccc(Cl)cc1 | · | · | · | 96.9* | 100.4* | 60.5*
COc1ccc(-c2csc3ncnc(NCCCO)c23)cc1 | 45.7 | -3.2 | -8.0 | 5.5 | · | 1.0
CCN1CCN(CCNC(=O)c2cn(C(C)c3ccccc3F)nn2)CC1 (stereo not given) | 9.2 | -2.0 | -5.1 | 3.8 | -3.0 | -12.6
Cc1sc(NC(=O)Cc2ccc3c(c2)OCO3)nc1-c1ccc2c(c1)CCN2C(=O)c1cccc(F)c1 | 16.6 | 18.0 | 23.9 | 29.8 | 91.2* | 49.6
CC(=O)n1cc(C2C(=O)CCCC2=O)c2ccccc21 | 17.3 | -6.8 | -11.5 | 3.8 | -1.6 | -11.2
COC(=O)c1ccc(OC(=O)CS(=O)c2ccccc2[N+](=O)[O-])cc1 (stereo not given) | -32.1 | -7.7 | -3.0 | -37.6 | -0.6 | -11.9
O=[N+]([O-])c1ccc(NC(=S)NCCc2ccccc2)cc1 | 14.8 | 7.6 | 52.6 | 4.9 | 73.6* | 21.1
Cc1ccc(CN=c2c([N+](=O)[O-])nn(-c3ccc(Cl)cc3)n2O)cc1 | 15.9 | 5.9 | 1.5 | 8.7 | 7.2 | 19.6
COC(=O)c1ccc(/C=C/c2c(-c3ccc(OC)cc3)oc3ccccc23)cc1 | 32.2 | -0.6 | 108.8* | 9.5 | · | 6.1
CC1CCCN(S(=O)(=O)c2ccc(C(=O)Nc3nnc(-c4ccccc4Cl)o3)cc2)C1 (stereo not given) | 48.2 | 16.4 | 21.6 | 97.2* | 100.3* | 40.9
CSCc1c(C(=O)OCC(=O)c2ccc[nH]2)oc2ccccc12 | 13.1 | · | · | · | · | ·
Cc1ccc(Nc2nc(-c3ccncc3)cs2)cc1 | -79.3 | · | · | -7.9 | 5.4 | 70.0*
Cc1ccccc1NC(=S)N(Cc1ccccc1)Cc1cccnc1 | -15.8 | -1.5 | 8.1 | -2.0 | 85.8* | 21.3
Cc1ccc(NC(=O)c2ccc(NCCN)c([N+](=O)[O-])c2)cc1Cl | 31.2 | 2.4 | 5.6 | 1.2 | 100.4* | -28.8
CCOC(=O)N1CCC(NCCNC(=O)c2ccccc2)CC1 | -0.5 | -2.4 | -14.5 | -1.8 | 77.0* | 4.1
Cc1c2ccccc2nc2c(F)c(NCCO)c(F)c(F)c12 | -2.7 | 3.8 | 5.6 | 5.4 | 46.3 | 2.1
COc1ccc(N2CCN(Cc3nc4scc(-c5cccs5)c4c(=O)[nH]3)CC2)cc1 | 8.6 | -7.9 | 10.6 | 14.1 | -10.2 | 1.5
O=C(Nc1ccc(N2CCN(C(=O)c3ccc(Cl)cc3)CC2)cc1)c1ccc(Br)o1 | 9.3 | 3.7 | · | -1.3 | 17.6 | 69.9*
O=[N+]([O-])c1cc([N+](=O)[O-])c2cc(-c3cccnc3)[nH]c2c1 | -14.4 | 13.3 | 0.0 | 0.7 | · | 19.1
COc1ccccc1NC(=O)N1CCCC(c2nc3c(nnn3Cc3ccc(C)cc3)c(=O)[nH]2)C1 (stereo not given) | 7.8 | · | · | 7.4 | 52.1* | -6.2
O=c1[nH]c(=O)n([C@H]2C[C@H](O)[C@@H](CO)O2)cc1F | · | 40.1 | 70.6 | 92.0* | 82.1* | 35.5
SMILES | Mdm2-MdmX inh | Beta apoptosis | CSC inhib | SKKanGAS inh | L major viab | T cruzi repl
CCN1CCN(C(=O)C2(NC(=O)Nc3ccccc3Cl)CCCCC2)CC1 | 17.4 | -7.4 | -1.7 | -14.6 | 55.3* | -11.9
O=S(=O)(c1ccc(NC(=S)NN=C(Cc2ccccc2)Cc2ccccc2)cc1)N1CCOCC1 | 2.3 | · | -4.7 | 32.7 | 92.4* | -5.9
O=C(O)c1cccc(-c2ccc(/C=N/NC(=O)C3COc4ccccc4O3)o2)c1 (stereo not given) | -21.6 | 1.8 | 8.4 | · | -9.8 | 8.1
CS(=O)(=O)c1ccc(-c2sc3ccccc3c2C#CCCO)cc1 | 17.3 | 2.6 | 63.0 | · | · | ·
COc1ccccc1NS(=O)(=O)c1cc(NC(=O)C2CCC2)ccc1N1CCCCC1 | 7.2 | 36.8 | 5.4 | 7.3 | · | 57.3*
Cc1ccc(S(N)(=O)=O)cc1 | 11.3 | -3.8 | -2.1 | · | · | ·
